From ChEMBL document CHEMBL3997841, “Continued optimization of the M5 NAM ML375: Discovery of VU6008667, an M5 NAM with high CNS penetration and a desired short half-life in rat for addiction studies” (Bioorg Med Chem Lett, 2017)
pIC50: −log10 of the molar value. Values after ≈ are worked out from the molar mass of the structure shown.

Legend:
[1] = target: T1, Muscarinic acetylcholine receptor M5 (Homo sapiens, UniProt P08912); test: Negative allosteric modulation of human M5 receptor expressed in CHO cells assessed as inhibition of acetyl choline-induced calcium mobilization preincubated for 150 secs followed by acetyl choline addition by Fluo-4-AM dye based fluorescence assay; format: functional, cell-based; conditions: for pIC50: read-out: IC50; for IC50: read-out: pIC50 (converted)
T1 sequence (P08912 whole entry): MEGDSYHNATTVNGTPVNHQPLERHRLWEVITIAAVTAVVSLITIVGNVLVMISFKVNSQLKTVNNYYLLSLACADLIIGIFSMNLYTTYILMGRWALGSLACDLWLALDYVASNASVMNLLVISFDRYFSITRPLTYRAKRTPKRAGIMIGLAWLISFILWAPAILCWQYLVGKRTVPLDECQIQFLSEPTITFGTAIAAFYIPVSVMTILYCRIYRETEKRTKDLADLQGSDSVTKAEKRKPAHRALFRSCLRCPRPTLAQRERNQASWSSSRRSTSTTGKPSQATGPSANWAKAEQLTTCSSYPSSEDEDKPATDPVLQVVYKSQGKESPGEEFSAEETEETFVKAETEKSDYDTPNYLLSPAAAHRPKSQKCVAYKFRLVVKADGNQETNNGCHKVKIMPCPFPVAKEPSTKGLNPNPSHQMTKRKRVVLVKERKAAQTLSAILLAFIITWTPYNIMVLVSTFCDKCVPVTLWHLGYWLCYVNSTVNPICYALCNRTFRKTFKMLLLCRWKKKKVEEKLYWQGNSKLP
How it was run: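 Intracellular calcium mobilization in CHO cells stably transfected with human M5 receptor, run in the presence of an ACh EC80 concentration; values are means of at least three independent determinations, each performed in triplicate.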

[2] = (§1) Fraction unbound in human plasma at 5 uM after 4 hrs by LC-MS/MS based equilibrium dialysis method; format: ADME, cell-free
[3] = (§2) Fraction unbound in rat plasma at 5 uM after 4 hrs by LC-MS/MS based equilibrium dialysis method; format: ADME, cell-free
[4] = Clearance in rat plasma by LC/MS/MS analysis; format: ADME
[5] = Elimination half life in rat by LC-MS/MS analysis; format: ADME; conditions: in vivo, read-out: beta t1/2
[6] = target: T2, Muscarinic acetylcholine receptor M5 (Homo sapiens) (UniProt P08912); test: Negative allosteric modulation of human M5 receptor expressed in CHO cells assessed as inhibition of acetyl choline-induced calcium mobilization at 10 uM preincubated for 150 secs followed by acetyl choline addition by Fluo-4-AM dye based fluorescence assay relative to acetyl choline; values are per cent of control
T2 sequence (whole entry): T1 sequence (P08912 whole entry)

[7] = Aqueous solubility of the compound; format: physicochemical; conditions: buffer
[8] = target: T3, Muscarinic acetylcholine receptor M5 (Rattus norvegicus, UniProt P08911); test: Negative allosteric modulation of rat M5 receptor expressed in CHO cells assessed as inhibition of acetyl choline-induced calcium mobilization preincubated for 150 secs followed by acetyl choline addition by Fluo-4-AM dye based fluorescence assay; format: functional, cell-based
T3 sequence (P08911 whole entry): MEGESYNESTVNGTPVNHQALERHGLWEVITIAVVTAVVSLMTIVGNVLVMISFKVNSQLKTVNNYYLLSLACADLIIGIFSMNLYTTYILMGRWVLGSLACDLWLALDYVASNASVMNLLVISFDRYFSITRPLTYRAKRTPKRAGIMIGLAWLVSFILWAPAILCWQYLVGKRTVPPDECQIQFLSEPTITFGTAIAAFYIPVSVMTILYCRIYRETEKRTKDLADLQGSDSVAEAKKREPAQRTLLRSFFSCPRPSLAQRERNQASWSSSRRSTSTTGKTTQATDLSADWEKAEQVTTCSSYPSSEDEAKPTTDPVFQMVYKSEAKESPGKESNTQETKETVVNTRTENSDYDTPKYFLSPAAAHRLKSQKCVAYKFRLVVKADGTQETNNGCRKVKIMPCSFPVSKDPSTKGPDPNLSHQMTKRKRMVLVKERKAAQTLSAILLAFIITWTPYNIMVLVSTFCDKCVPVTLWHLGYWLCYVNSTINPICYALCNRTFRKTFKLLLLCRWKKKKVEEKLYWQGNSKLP
How it was run: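 Calcium mobilization assay in CHO cells stably transfected with rat M5 receptor; data are means of at least three independent determinations done in triplicate.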

Plasma [9] = test: as §1; format: ADME, cell-free; conditions: 4 h, 5 µM
Plasma [10] = test: as §2; format: ADME, cell-free; conditions: 4 h, 5 µM
Brain = test: Fraction unbound in rat brain at 1 uM after 4 hrs by LC-MS/MS based equilibrium dialysis method; format: ADME, tissue-based
[11] = Volume of distribution at steady state in rat at 1 mg/kg, iv or 3 mg/kg, po by LC-MS/MS analysis; format: ADME, organism-based; conditions: in vivo, read-out: Vdss
[12] = Clearance in rat at 1 mg/kg, iv or 3 mg/kg, po by LC-MS/MS analysis; format: ADME, organism-based; conditions: in vivo
Rattus norvegicus = test: Oral bioavailability in rat at 3 mg/kg by LC-MS/MS analysis; format: ADME, organism-based; conditions: in vivo
[13] = target: T4, Muscarinic acetylcholine receptor M5 (Rattus norvegicus) (UniProt P08911); test: Negative allosteric modulation of rat M5 receptor expressed in CHO cells assessed as inhibition of acetyl choline-induced calcium mobilization at 10 uM preincubated for 150 secs followed by acetyl choline addition by Fluo-4-AM dye based fluorescence assay relative to acetyl choline; values are per cent of control
T4 sequence (whole entry): T3 sequence (P08911 whole entry)

[14] = Selectivity ratio of IC50 for rat M5 receptor expressed in CHO cells to IC50 for human M5 receptor expressed in CHO cells; format: cell-based

SMILES | pIC50 [1] | IC50 [1] [µM] | fraction unbound at 4 h, 5 µM [2] | fraction unbound at 4 h, 5 µM [3] | clearance [4] [mL/min/kg] | half-life [5] [min] | residual activity [6] [%] | solubility [7] [µg/mL] | pIC50 [8] | Fu (Plasma [9]) | Fu (Plasma [10]) | Fu (Brain) | Vd [11] [L/kg] | clearance [12] [mL/min/kg] | F (Rattus norvegicus) [%] | residual activity [13] [%] | Ratio IC50 [14]
O=C(c1ccc(F)c(F)c1)N1CCN2C(=O)c3ccccc3[C@@]12c1ccc(N2CCc3ccccc3C2)cc1 | 5.09 | 7.76 | < 0.01 | < 0.01 | > 70 | < 30 | 20.1 | – | – | – | – | – | – | – | – | – | –
O=C(c1ccc(F)c(F)c1)N1CCN2C(=O)c3ccccc3[C@@]12c1ccc(Cl)cc1 | – | – | – | – | – | – | 2.3 | < 10 | – | – | – | – | – | – | – | – | –
O=C(c1ccc(F)c(F)c1)N1CCN2C(=O)c3ccccc3[C@@]12c1ccc(N2CCCCC2)cc1 | 5.22 | – | < 0.01 | < 0.01 | > 70 | < 30 | 10.5 | – | – | – | – | – | – | – | – | – | –
O=C(c1ccc(F)c(F)c1)N1CCN2C(=O)c3ccccc3[C@@]12c1ccc(N2CC[C@@H](F)C2)cc1 | 5.51 | 3.02 | < 0.01 | < 0.01 | > 70 | < 30 | 3.3 | – | – | – | – | – | – | – | – | – | –
CN(c1ccc([C@@]23c4ccccc4C(=O)N2CCN3C(=O)c2ccc(F)c(F)c2)cc1)C1CCC1 | – | – | < 0.01 | < 0.01 | > 70 | < 30 | 2.6 | 10000 (≈ 21.1 mM) | – | – | – | – | – | – | – | – | –
CC1Cc2ccccc2N1c1ccc([C@@]23c4ccccc4C(=O)N2CCN3C(=O)c2ccc(F)c(F)c2)cc1 (some centres not stated) | 5.34 | 4.47 | < 0.01 | < 0.01 | > 70 | < 30 | 27 | – | – | – | – | – | – | – | – | – | –
Cc1cc([C@@]23c4ccccc4C(=O)N2CCN3C(=O)c2ccc(F)c(F)c2)ccc1Cl | – | – | – | – | – | – | – | – | 5.80 | 0.006 | 0.014 | 0.003 | 7.4 | 82 | 17 | 2.6 | –
O=C(c1ccc(F)c(F)c1)N1CCN2C(=O)c3ccccc3[C@@]12c1ccc(N2CCCCC2C(F)(F)F)cc1 (some centres not stated) | 5.24 | – | < 0.01 | < 0.01 | > 70 | < 30 | 2.6 | – | – | – | – | – | – | – | – | – | –
O=C(c1ccc(F)c(F)c1)N1CCN2C(=O)c3ccccc3[C@@]12c1ccc(N2CCC(F)CC2)cc1 | 5.37 | – | < 0.01 | < 0.01 | > 70 | < 30 | 13.6 | – | – | – | – | – | – | – | – | – | –
O=C(c1ccc(F)c(F)c1)N1CCN2C(=O)c3ccccc3[C@@]12c1ccc(NC2CCC2)cc1 | 5.16 | 6.76 | < 0.01 | < 0.01 | > 70 | < 30 | 25.5 | – | – | – | – | – | – | – | – | – | –
O=C(c1ccc(F)c(F)c1)N1CCN2C(=O)c3ccccc3[C@@]12c1ccc(N2CCC(C(F)(F)F)CC2)cc1 | 5.47 | – | < 0.01 | < 0.01 | > 70 | < 30 | 3.2 | – | – | – | – | – | – | – | – | – | –
O=C(c1ccc(F)c(F)c1)N1CCN2C(=O)c3ccccc3[C@@]12c1ccc(N2CCCC(F)C2)cc1 (some centres not stated) | 5.20 | – | < 0.01 | < 0.01 | > 70 | < 30 | 6.9 | – | – | – | – | – | – | – | – | – | –
O=C(c1ccc(F)c(F)c1)N1CCN2C(=O)c3ccccc3[C@@]12c1ccc(N2CCCC(F)(F)C2)cc1 | 5.84 | – | < 0.01 | < 0.01 | > 70 | < 30 | 3.1 | 10000 (≈ 19.6 mM) | – | – | – | – | – | – | – | – | 2
N#CC1CCCN(c2ccc([C@@]34c5ccccc5C(=O)N3CCN4C(=O)c3ccc(F)c(F)c3)cc2)C1 (some centres not stated) | – | – | < 0.01 | < 0.01 | > 70 | < 30 | 26.3 | – | – | – | – | – | – | – | – | – | –
CC1CCCN(c2ccc([C@@]34c5ccccc5C(=O)N3CCN4C(=O)c3ccc(F)c(F)c3)cc2)C1 (some centres not stated) | – | – | < 0.01 | < 0.01 | > 70 | < 30 | 3.6 | – | – | – | – | – | – | – | – | – | –
O=C(c1ccc(F)c(F)c1)N1CCN2C(=O)c3ccccc3[C@@]12c1ccc(N2CCC[C@H]2c2cccnc2)cc1 | 5.46 | – | < 0.01 | < 0.01 | > 70 | < 30 | 6 | – | – | – | – | – | – | – | – | – | –
CCOC(=O)N1CCN(c2ccc([C@@]34c5ccccc5C(=O)N3CCN4C(=O)c3ccc(F)c(F)c3)cc2)CC1 | – | – | < 0.01 | < 0.01 | > 70 | < 30 | 7.5 | – | – | – | – | – | – | – | – | – | –
O=C(c1ccc(F)c(F)c1)N1CCN2C(=O)c3ccccc3[C@@]12c1ccc(N2CC3(C2)CC(F)(F)C3)cc1 | < 5.00 | – | < 0.01 | < 0.01 | > 70 | < 30 | 26.2 | – | – | – | – | – | – | – | – | – | –
O=C(c1ccc(F)c(F)c1)N1CCN2C(=O)c3ccccc3[C@@]12c1ccc(N2CCC(F)(F)CC2)cc1 | 5.74 | – | < 0.01 | < 0.01 | > 70 | < 30 | 3.1 | 10000 (≈ 19.6 mM) | – | – | – | – | – | – | – | – | 2
